MEKK3 PB1 HTS: modulators (inhibitors or enhancers) of MEK5 binding to human MEKK3 PB1 domain; Q99759; bead-based flow cytometry, Alexa488-MEK5 binding to MEKK3; actives lie on both sides; 0 = blocked by unlabeled MEK5, 100 = vehicle; binding response (% of control), % at 10 µM; 290,000 tested, 1.4% active; AID 1529;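 active means binding response more than 3 SD above or below the average of its plate-row segment, actives on both sides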;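 further: Alexa488 bead fluorescence after subtracting the streptavidin-only scavenger bead signal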
Pemphigus Ab inh: human desmoglein-3 autoantibody binding inhibition; P32926; DSG3-coupled beads, scFv-anti-DSG3-GFP binding, flow cytometry; stronger effect = lower value; binding (percent of control), % at 10 µM; 310,000 tested, 0.48% active;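 active means binding more than 3 SD below its plate's average and above zero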;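 further: hits lower antibody fragment binding to DSG3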
Apaf1 inhib: inhibitors of human Apaf-1 apoptosome; reconstituted apoptosome caspase-3 activity, DEVD-Rh110 fluorescence; inhibition, % at 20 µM; 330,000 tested, 0.71% active; AID 489030; active means inhibition of at least 40% at 20 µM
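Material: cell-free apoptosome with Apaf-1, procaspase-3 and caspase-9; Buffer or medium: Hepes pH 7.5 with detergent and BSA; Reagent: cytochrome c trigger plus (Z-DEVD)2-Rh110 caspase-3 substrate; Times: compound with Apaf-1, dATP, procaspase-3 30 min, then 50 min reaction, room temperature; Technique: Rh110 fluorescence intensity.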
MEKK2wt PB1 HTS: raises or lowers MEK5 binding to wildtype human MEKK2 PB1 domain; bead flow cytometry, Alexa488-MEK5 binding to MEKK2 WT; actives lie on both sides; 290,000 tested, 1.1% active; binding response (% of control), % at 10 µM; Q9Y2U5; in the data active means binding response below about 67% or above about 130%
UBC13 inh: human UBC13 polyubiquitination inhibition. P61088. UBC13 polyubiquitin chain formation, TR-FRET. inhibition, % at 20 µM. 330,000 tested, 0.47% active. AID 485273; in the data active means inhibition above about 45%, passing the limit was not always enough
MEKK2 mut-MEK5: signal of MEK5 binding to mutant human MEKK2 PB1 domain. percent response, % at 10 µM. bead flow cytometry, Alexa488-MEK5 binding to MEKK2 mutant. 290,000 tested, 0.35% active; in the data active means percent response above about 24%, passing the limit was not always enough
MEKK2wt confirm: raises or lowers MEK5 binding to wildtype human MEKK2, retest; shares compounds with MEKK3 PB1 HTS; bead flow cytometry, Alexa488-MEK5 binding to MEKK2 WT; actives lie on both sides; binding response (% of control), % at 10 µM; 5,900 tested, 2.4% active; AID 1892; in the data active means binding response below about 16% or above about 210%; inactive means in between
MEKK2mut-MEK5: signal of MEK5 binding to mutant human MEKK2, retest | shares compounds with MEKK3 PB1 HTS | bead flow cytometry, Alexa488-MEK5 binding to MEKK2 mutant | percent response, % at 10 µM | 5,900 tested, 2% active; in the data active means percent response mostly above about 71%, no sharp cut-off; inactive means mostly below about 38%;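 further: higher means compound restores mutant binding toward wildtype level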
MEKK3-MEK5 inh: confirmation of inhibitors of MEK5 binding to human MEKK3; shares compounds with MEKK3 PB1 HTS; bead flow cytometry, Alexa488-MEK5 binding to MEKK3; stronger effect = lower value; binding response (% of control), % at 10 µM; 5,900 tested, 1.8% active; AID 1894;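 active means binding response below 72% of control, or above a set upper limit, though filed actives all read lower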
Numbers stand for hits; - = inactive; ? = inconclusive; . = no result shown; ! = not confirmed by another sample; [ ] = dose if it differs, or a comment. Most compounds without a hit are left out; they make up all but 3.2% or so of the library.

SMILES	MEKK3 PB1 HTS	Pemphigus Ab inh	Apaf1 inhib	MEKK2wt PB1 HTS	UBC13 inh	MEKK2 mut-MEK5	MEKK2wt confirm	MEKK2mut-MEK5	MEKK3-MEK5 inh
CCN(CC)c1ccc(C=Nc2cccnc2Cl)c(O)c1	-	-	-	66.0[inhibitor]	-	-	-	-	-
CCOC(=O)C1=C(NC(=S)NC(=O)c2ccccc2)c2ccccc2CC1(C)CC (stereo unspecified)	-	-	-	30[inhibitor]	-	-	-	-	-
O=C(OCc1nnc(-c2ccccc2)o1)c1cc(S(=O)(=O)N2CCOCC2)ccc1F	.	-	-	.	-	.	.	.	.
CN(C)CCNc1nc2sc3c(c2c(=O)n1-c1ccccc1)CCCCC3	-	-	-	-	-	-	.	.	.
CN(C)CCCNC(=O)C[C@H]1C[C@H](C(=O)N2CCOCC2)[C@@]2(C)c3[nH]c4cc(-c5ccco5)ccc4c3CCN2C1=O	.	-	-	.	.	.	.	.	.
COc1cc2c(cc1NC(=O)Nc1cccc(C)c1)oc1ccccc12	-	-	-	150	-	30	6.0[inhibitor]	-	-
CC[C@@H]1C=C(C(=O)O)[C@H](c2ccc(Br)cc2)N1S(=O)(=O)c1ccc(C)cc1	.	-	-	.	-	.	.	.	.
CC1(C(=O)N/N=C/c2ccc([N+](=O)[O-])o2)CC1(Br)Br (stereo unspecified)	132	-	-	-	-	-	-	-	-
CNCCCC12CCC(c3ccccc31)c1ccccc12	-	-	-	137!	-	-	-	-	-
O=C(NCC(=O)N(c1ccc(F)cc1)C(C(=O)NC1CCCC1)c1cccnc1)c1cccs1 (stereo unspecified)	-	-	-	-	-	-	.	.	.
C#CCOCCOCCOCCNc1nc(N2CCN(C(=O)[C@H](CCC(=O)O)n3cc(C(N)CC(C)C)nn3)CC2)nc(N2CCN(C(=O)[C@H](CCC(=O)O)n3cc(C(N)[C@H](C)CC)nn3)CC2)n1 (stereo partly specified)	-	-	-	-	-	-	.	.	.
CC1(c2cccc(Br)c2)NC(=O)N(CC(=O)c2ccc3c(c2)OCO3)C1=O (stereo unspecified)	.	-	.	.	.	.	.	.	.
CCN1/C(=C/C=C/C=C/C=C/c2sc3ccccc3[n+]2CC)Sc2ccccc21	30.0[inhibitor]	-	-	72.0[inhibitor]	-	-	-	-	61.0
O=C(NCc1ccc2c(c1)CCO2)Nc1ccccc1	-	-	-	-	-	-	.	.	.
Cc1ccc(S(=O)(=O)N2CC=C(c3ccc(F)cc3)CC2)cc1	140	-	-	-	-	-	-	-	-
O=C(Cc1ccccc1)Nc1ccc(S(=O)(=O)N2CCOCC2)cc1	-	.	-	-	-	-	.	.	.
COCCn1c(=NC(=O)C(C)(C)C)sc2cc([N+](=O)[O-])ccc21	72[inhibitor]	-	-	-	-	-	-	-	-
Cc1n[nH]c(=S)n1-c1cccc(Cl)c1	74[inhibitor]	-	-	-	-	-	-	-	-
Cc1ccccc1-n1ncc(C(C)NS(=O)(=O)c2ccccc2Cl)c1C (stereo unspecified)	-	-	-	-	-	-	.	.	.
Cc1cccc(NC(=S)NCCCN2CCOCC2)c1	138	-	-	-	-	-	-	-	-
COc1ccc(C2NCCc3c2[nH]c2ccccc32)cc1CN1CCc2cc(OC)c(OC)cc2C1C (stereo unspecified)	-	-	.	172	.	-	216	81	-
COc1cc(NC(C)=O)c2ncccc2c1NC(C)=O	-	-	-	-	-	-	.	.	.
CNC[C@H](CC1CCCCC1)NC[C@H](CO)NCCc1cccc(C(F)(F)F)c1	-	-	-	152.0	-	-	-	-	-
CC(C)(C)NC(=O)NC(=O)COC(=O)Cc1coc2ccc3ccccc3c12	143	-	-	-	-	-	-	-	-
Cc1cc(-c2nn(-c3ccccc3F)cc2CN2CCC(C(N)=O)CC2)c(C)s1	-	-	-	-	-	-	.	.	.
SMILES	MEKK3 PB1 HTS	Pemphigus Ab inh	Apaf1 inhib	MEKK2wt PB1 HTS	UBC13 inh	MEKK2 mut-MEK5	MEKK2wt confirm	MEKK2mut-MEK5	MEKK3-MEK5 inh
O=C(CSc1n[nH]c(=O)n1C1CC1)NCc1ccccc1	-	-	-	-	-	-	.	.	.
Cc1ccc(Nc2nc(N)c3ccccc3n2)cc1C	-	-	-	138	-	-	-	-	-
Cc1ccc(C(=O)COC(=O)C2CC3CCCC(C2)C3=O)cc1[N+](=O)[O-] (stereo unspecified)	.	-	-	.	-	.	.	.	.
COC(=O)c1c(NC(=O)c2ccc(C(=O)c3ccccc3)cc2)sc2c1CC(C)(C)NC2(C)C	.	-	.	.	.	.	.	.	.
CCN1/C(=C/C=C/C=C/c2sc3ccccc3[n+]2CC)Sc2ccccc21	18.0[inhibitor]	.	79.8	15.0[inhibitor]	?	-	-	-	26.0
c1ccc(C(NCCNC(c2ccccc2)c2ccccc2)c2ccccc2)cc1	-	-	-	142	-	27	-	-	-
CC(C)C[C@@H](CN)NC(=O)c1nc[nH]c1C(=O)N[C@@H](C)C(=O)CNC[C@H](C)NC(=O)c1nc[nH]c1C(=O)N[C@@H](CC(=O)O)C(=O)O	.	-	.	.	.	.	.	.	.
O=C(CCCCC(=O)Nc1ccccc1)Nc1ccccc1	-	-	-	-	-	-	.	.	.
CCOC(=O)N1CCN(C(=O)CSCC(=O)Nc2nc(-c3ccc(-c4ccccc4)cc3)cs2)CC1	-	-	-	-	-	-	.	.	.
COc1ccc(CNC(=O)CN(Cc2ccc(F)cc2)C(=O)c2csnn2)cc1	148	-	-	-	-	-	-	-	-
COc1cc(OC)c(N2CC(C(=O)Nc3cccc(C(=O)NC4CC4)c3)CC2=O)cc1Cl (stereo unspecified)	.	-	-	.	-	.	.	.	.
CC(C)NC(=S)NNc1ncnc2sc3c(c12)CC(C)(C)OC3	.	-	-	.	-	.	.	.	.
O=C(O)/C=C/c1ccc([N+](=O)[O-])o1	130	-	-	-	-	-	-	-	-
O=C(CC1C(=O)NCCN1CC1CCCCC1)NCc1ccc(Cl)cc1 (stereo unspecified)	-	-	-	147	-	-	-	-	-
O=C(O)C1C2OC3C(OC(=O)C31)C2Br (stereo unspecified)	.	-	.	.	.	.	.	.	.
COc1cc(CC(=O)O)ccc1O	-	.	-	-	-	-	.	.	.
COc1ccc(/C=C/CN2CCCC(CO)(Cc3cccc(Cl)c3)C2)cc1 (stereo unspecified)	-	-	-	159	-	-	-	-	-
CN(c1c[nH]c(=O)[nH]c1=O)C1CCCCC1	69[inhibitor]	-	-	-	-	-	-	-	-

Compound activity: PubChem BioAssay, several laboratories
